The list is not random: actives were taken first. Their share in the collection is about 0.99%.
ABCG2 block – human ABCG2 inhibition, ABCB1 as counter-screen; Q9UNQ0; IgMXP3 cells, JC-1 efflux, flow cytometry; inhibition, % at 6.6 µM; hit rate 0.1% among 190,000; AID 1325;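 active = inhibition above 80%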;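 also: 0% = DMSO and 100% = nicardipine control wells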
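Times: 10 min at 25 °C | Test system: Two drug-resistant human cell lines, ABCG2 and ABCB1 | Quantity: 3 million cells/mL final, two lines in 1:1 ratio | Signal: Flow cytometry, 530 nm JC-1 signal | Dosing: Compound at 6.6 µM | Controls: Nicardipine and DMSO wells | Reagent: JC-1 as fluorescent efflux pump substrate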
Insulin prom up – MIN6 insulin promoter up-regulation; hit rate 0.3% among 190,000; AID 1625; z-score at 5 µM; MIN6 insulin promoter-GFP reporter, high-content imaging; stronger effect = higher value;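 active = z-score above 3 at 5 µM with at least 500 cells counted in the well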
DDE Tn6 FP inh – DD(E)-Tn6 binding inhibition, primary FP screen | P02675 | Fibrin DD(E) TRITC-Tn6 fluorescence polarization displacement | inhibition, % at 8.3 µM | hit rate 0.21% among 370,000;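 active = inhibition above a per-campaign cutoff: mean of compounds within control limits plus 3 SD, cut at about 15% in these data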;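 also: 0% = median of all compound wells on the plate and 100% = blocking peptide control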
Tn7 DDE FP – disrupts Tn7 cyclic peptide binding to fibrin D-Dimer-E complex. FP displacement of FITC-Tn7 peptide from fibrin DD(E); 0% = median of compound wells per plate. hit rate 0.13% among 370,000. inhibition, % at 8.3 µM. AID 720508. P02675;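 active = inhibition above the mean of compounds falling within the control limits plus 3 SD of them, cut at about 14% in these data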;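 also: 0% = plate median of compound wells and 100% = 10 µM Aha-Tn7 peptide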
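assay system = human clot-derived fibrin DD(E) complex | quantity = Fibrin-DD(E) at 2 µM final | timing = 10 min preincubation, 3 h with tracer, room temperature | signal = fluorescence polarization | measure = percent inhibition | benchmarks = high control wells with 10 µM unlabelled Aha-Tn7 peptide (full inhibition) | replicates = singlicate testing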
ABCB1 block – inhibitors of human ABCB1 transporter, ABCG2 counter-screen; P08183; CCRF-Adr cells, JC-1 efflux, flow cytometry; inhibition, % at 6.6 µM; hit rate 0.067% among 190,000; in the data active = inhibition above about 40%;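 also: 0% = vehicle and 100% = reference inhibitor; higher value means more JC-1 retained so stronger ABCB1 efflux block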
GRK2 aptamer HTS – blocks RNA aptamer binding to human GRK2; bead flow cytometry, FAM-aptamer displacement from GRK2; AID 488847; inhibition of aptamer binding, % at 10 µM; hit rate 0.59% among 330,000;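 active = inhibition of aptamer binding above 40%, roughly 3 SD of noise, on plates passing a quality check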;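 also: median bead fluorescence of bound FAM aptamer so fluorescent compounds give negative values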
Target sequence (P25098 whole entry, looked up): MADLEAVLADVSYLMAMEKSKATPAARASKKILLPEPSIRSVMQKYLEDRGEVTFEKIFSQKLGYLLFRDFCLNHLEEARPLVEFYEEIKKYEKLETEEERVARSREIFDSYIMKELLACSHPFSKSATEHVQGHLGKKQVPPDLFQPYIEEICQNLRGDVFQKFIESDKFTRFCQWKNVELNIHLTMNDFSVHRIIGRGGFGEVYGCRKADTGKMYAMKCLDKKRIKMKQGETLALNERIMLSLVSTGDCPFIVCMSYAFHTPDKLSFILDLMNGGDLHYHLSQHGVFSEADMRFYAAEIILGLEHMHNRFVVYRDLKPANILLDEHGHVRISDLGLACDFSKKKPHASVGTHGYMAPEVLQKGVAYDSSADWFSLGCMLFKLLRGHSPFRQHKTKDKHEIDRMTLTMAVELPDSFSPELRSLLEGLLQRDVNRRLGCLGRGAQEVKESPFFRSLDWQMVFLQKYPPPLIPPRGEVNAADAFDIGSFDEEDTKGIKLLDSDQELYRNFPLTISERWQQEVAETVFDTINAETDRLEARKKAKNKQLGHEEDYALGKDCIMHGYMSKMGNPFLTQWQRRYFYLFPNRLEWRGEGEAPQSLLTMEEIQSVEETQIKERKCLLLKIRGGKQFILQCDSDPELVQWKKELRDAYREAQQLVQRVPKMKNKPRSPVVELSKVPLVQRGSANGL
DDE Tn6 FP ctr – counter-screen for inhibitors of Tn6 peptide binding to fibrin DD(E); inhibition, % at 8.3 µM; shares compounds with DDE Tn6 FP inh; AID 720621; hit rate 2% among 680; TRITC-Tn6 fluorescence polarization displacement; 0% = median of compound wells, not DMSO;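 active = inhibition above the mean of test compounds lying between the control limits plus 3 SD of those, cut at about 14% in these data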;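 also: 0% = median of compound wells and 100% = wells with Aha-Tn7 blocking peptide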
Tn6 DDE conf – DD(E)-Tn6 binding inhibition, FP confirmation. hit rate 10% among 680. inhibition, % at 8.3 µM. shares compounds with DDE Tn6 FP inh. FP displacement of TRITC-Tn6 peptide from DD(E); 0% = per-plate median of test wells;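 active = inhibition above the mean of compounds lying within the control limits plus 3 SD, cut at about 16% in these data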;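 also: 100% = high control wells holding a competing inhibitor peptide at 10 µM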
* hit, by the source's call; ? = inconclusive; / = no result given; + = active, no number; ! = not confirmed by another sample.

SMILES	ABCG2 block	Insulin prom up	DDE Tn6 FP inh	Tn7 DDE FP	ABCB1 block	GRK2 aptamer HTS	DDE Tn6 FP ctr	Tn6 DDE conf
CCOC(=O)C1(C)C(=O)CC2c3nc4ccccc4cc3CN2C1=O (centres undefined)	/	/	74.8*	3.8	/	/	3.7	47.4*
O=S(=O)(c1ccc(NC(=S)NCCC(c2ccccc2)c2ccccc2)cc1)N1CCOCC1	-3.0	-0.25	16.8*	3.9	-1.4	0.0	1.5	-17.7
O=c1[nH]nc(Cc2ccc(Cl)cc2)c2ccccc12	14.0	/	15.4*	4.3	0.3	0.0	-0.5	-3.1
COc1ccc(-n2c(=S)[nH]c3cc(C(=O)Nc4ccc(OC)c(OC)c4)ccc3c2=O)cc1	-1.3	-0.28	16.9*	-2.1	-0.3	0.0	-3.0	-12.1
CCCCN(C(=O)c1ccc(Cl)c(S(=O)(=O)N2CCOCC2)c1)c1c(N)n(CCC)c(=O)[nH]c1=O	/	/	17.3*	1.8	/	1.0	-0.1	-0.1
CC(OC(=O)c1cccc([N+](=O)[O-])c1)C(=O)N1CCc2ccccc21 (centres undefined)	/	/	15.6*	-11.5	/	0.0	2.6	1.2
CC(C)(C)NC(=O)C1CCC(CNc2c(N3CCCCC3)c(=O)c2=O)CC1 (centres undefined)	/	0.14	0.9	2.2	/	5.0	/	/
O=C(CCN1C(=O)C2C3C=CC(C3)C2C1=O)NCCc1ccccc1 (centres undefined)	0.4	-0.11	-6.0	4.6	0.1	0.0	/	/
O=C(NCC1COc2ccccc2O1)c1ccc(NC(=O)c2cccc(F)c2)cc1 (centres undefined)	/	/	1.4	9.4	/	/	/	/
C=Cc1ccc(CC2(C)C(=O)Nc3ccc(-c4cccnc4)cc32)cc1 (centres undefined)	/	/	-3.8	4.7	/	/	/	/
Cc1cc(=O)n(CCC(=O)O)c2ccccc12	-0.2	1.22	-11.1	-9.4	0.4	0.0	/	/
O=C(c1ccc(Br)cc1)N1CCN(S(=O)(=O)c2ccccc2)CC1	3.4	/	15.5*	-8.7	0.9	0.0	-5.2	-11.5
CCN1C=C(Cc2ccccc2C)C2=C(C1)C(c1ccccc1C)C(C#N)=C(N)O2 (centres undefined)	1.8	0.21	6.2	2.3	2.8	0.0	/	/
CC(C)N1CCCCC(NC(=O)c2c(F)cccc2F)C1=O (centres undefined)	/	/	4.8	2.4	/	/	/	/
CC(C)C(NC(=O)[C@H](Cc1ccccc1)NC(=O)OCc1ccccc1)P(=O)(O)OC(Cc1ccccc1)C(=O)O (some centres undefined)	/	/	5.6	5.2	/	/	/	/
C#CCNC(=O)C[C@H]1C[C@@]2(C(=O)OC)C(=C[C@H](COCc3ccccc3)O[C@@H]2C)N(Cc2ccccc2)C1=O	/	/	-2.8	-3.0	/	/	/	/
CCN1C=C(Cc2ccc(F)cc2)C2=C(C1)C(c1ccc(F)cc1)C(C#N)=C(N)O2 (centres undefined)	1.2	/	17.9*	7.6	0.4	3.0	8.8	9.2
Cc1cc2cc(CNC(=O)CCC(=O)O)ccc2n1C	5.7	0.46	9.1	-5.3	1.2	0.0	/	/
O=C(NC1CC1)c1cccc2c1C(=O)c1ccc(N3CCC(N4CCCCC4)CC3)cc1S2(=O)=O	/	/	17.7*	-4.7	/	/	-2.9	0.1
COc1ccc(-c2cc(C(=O)Nc3ccccc3)on2)cc1	-1.3	-0.11	22.4*	-2.3	-0.3	1.0	3.3	-0.6
CCC(C)(C)C1CCc2c(sc(N)c2C(N)=O)C1 (centres undefined)	1.4	/	17.4*	7.0	0.2	5.0	-3.0	-9.8
Cn1ccnc1C(O)c1cccc(OCc2ccccc2)c1 (centres undefined)	/	/	3.3	1.2	/	0.0	/	/
CCOc1ccc(-c2nn(-c3ccccc3)cc2/C=C2\SC(=S)N(C3CCS(=O)(=O)C3)C2=O)cc1 (centres undefined)	0.1	-0.99	-7.4	0.9	0.0	15.0	/	/
O=C1c2ccccc2CCC12N=NCC2c1ccc(Cl)cc1 (centres undefined)	1.0	-0.42	17.1*	0.9	0.1	4.0	-5.5	-11.4
CCOC(=O)N1C(=O)C[C@](Sc2ccc(OC)cc2)(C(=O)N(C)C)[C@H]1c1ccc(OC)cc1	/	/	5.9	0.8	/	/	/	/
SMILES	ABCG2 block	Insulin prom up	DDE Tn6 FP inh	Tn7 DDE FP	ABCB1 block	GRK2 aptamer HTS	DDE Tn6 FP ctr	Tn6 DDE conf
CCc1ccc(NC(=O)C(C)OC(=O)c2cc(=O)[nH]c3ccc(S(=O)(=O)Nc4ccc(F)cc4)cc23)cc1 (centres undefined)	-3.8	1.72	-0.9	7.9	-1.1	2.0	/	/
COC(=O)[C@]12C=CCN1[C@H](c1ccccc1)c1c(c3ccccc3n1S(=O)(=O)c1ccc(C)cc1)C2	/	/	18.8*	-8.5	/	/	1.8	3.7
O=C(Cc1cccs1)Nc1cccc(-c2nc3cc4ccccc4cc3[nH]2)c1	-3.9	-2.07	143.7*	-13.9	-0.3	0.0	4.2	34.0*
Oc1cc2c(cc1O)C1c3ccc(O)c(O)c3OCC1(O)C2 (centres undefined)	5.7	-0.09	33.4*	-3.6	0.3	0.0	-4.5	20.7*
O=C(NCCS(=O)(=O)N1CCN(c2ccccc2)CC1)c1cccs1	/	/	-1.3	3.7	/	0.0	/	/
O=C(Nc1ccc(Cl)cc1)c1csc(-c2ccccc2)n1	4.2	-0.68	28.2*	6.3	0.7	0.0	10.5	26.4*
CC(C)CN1C(=O)[C@]2(CC(=O)N(C)C2c2ccccc2)c2cc(-n3cc(CCc4ccccc4)nn3)ccc21 (some centres undefined)	/	/	-5.6	-1.2	/	/	/	/
CCCCN1CC(=O)N2[C@H](C[C@@]3(C)c4ccccc4N(S(=O)(=O)c4ccccc4)[C@@H]23)C1=O	/	/	-3.6	-2.5	/	/	/	/
COc1ccc2cc(C(=O)Nc3ccc(S(N)(=O)=O)cc3)sc(=O)c2c1OC	-1.5	0.23	17.6*	1.9	-0.3	0.0	3.4	2.9
COC(=O)c1ccc2c(c1)C(C)(C)C(/C=C/c1ccccc1O)=[N+]2C	3.6	?	58.1*	-19.7	0.1	3.0	-34.0	3.7
CCn1c(=O)c2ccccc2n2c(SCC(=O)N3CCCc4ccccc43)nnc12	0.5	/	15.4*	1.9	-0.1	2.0	-4.0	-5.0
Cc1cc(C)cc(N(CC(=O)NC2CCC(C)CC2)S(=O)(=O)c2ccccc2)c1 (centres undefined)	/	/	-0.2	-3.3	/	/	/	/
Cc1cc2c(N)cccc2nn1	28.1	1.12	+	5.1	3.5	1.0	0.0	17.6*
Cc1ccc(S(=O)(=O)N(C)C)cc1NC(=O)c1cccs1	/	-0.96	17.3*	-0.8	/	3.0	-1.8	-4.7
CCn1c(=S)[nH]c2ccccc21	0.0	/	16.0*	-1.4	-0.2	0.0	-4.5	-14.8
CCCCC[C@@H](O)c1cc2ccccc2c(=O)o1	/	/	16.4*	4.2	/	0.0	0.2	-2.5
Cc1cc(C(C)(C)C)cc(S(=O)(=O)NCCc2ccncc2)c1C	/	/	21.1*	0.2	/	0.0	-5.3	-8.0
CC(C)(O)C(=O)NNC(=S)Nc1cccc(C(F)(F)F)c1	-0.9	-0.31	17.4*	4.8	0.2	0.0	2.7	2.2
COC(=O)c1ccc(Cn2c(C)c(C(=O)NCc3cccc(C(F)(F)F)c3)sc2=O)o1	/	/	17.3*	4.8	/	/	4.7	-3.2
O=C1CCCc2c1cc(C(=O)O)c(=O)n2-c1ccccc1	1.2	0.75	-8.4	-5.4	-0.2	0.0	/	/

Assay outcomes from PubChem BioAssay.
